Experimental findings from article PMC11297572 (International Journal of Nanomedicine, 2024) are described below.

In brackets after ≈: the same amount, converted by molar mass. Entries after “also recorded” stand apart in the source; their conditions may differ.

The subject of series [1] is A549 cells. As to the kind of experiment: MTT growth inhibition of A549 cells. The format is cell-based. The note with it: Homo sapiens. Summed up: (§1)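 Cells were grown in RPMI 1640 or DMEM with 10% FBS and 100 U/mL penicillin-streptomycin at 37 °C, 5% CO2. Log-phase cells were seeded at 3–5×10³ per well and cultured 24 h before graded drug concentrations were added. After 24 or 48 h exposure, MTT (5 mg/mL solution) was added for 3–4 h. Medium was removed, formazan dissolved in DMSO with 10 min shaking, and OD read at 490 nm. Growth inhibition rate was calculated from OD. Data are mean ± SD of triplicates.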

For series [2], the system named is H460 cells. As to the kind of experiment: MTT growth inhibition of H460 cells. The format is cell-based. The note with it: Homo sapiens. Summed up:
as §1

The subject of series [3] is A549 cells. As to the kind of experiment: Apoptosis of A549 cells. The format is cell-based, human. The note with it: 24 h.
In series [4] the test system is A549 subcutaneous transplanted tumor. Nature of the series: In vivo antitumor efficacy in tumor-bearing nude mice. The note with it: 21 days of administration. An outline of the steps: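 The xenograft model used A549 cells. Treatment ran for 21 days with body weight tracked against the start of dosing; n = 5 per group. At the end, surviving mice were killed and tumors were excised and weighed to calculate tumor inhibition rate.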

Series [5] shares this test system. As to the kind of experiment: HE staining of tumor tissues. The format is in vivo, nude mice. The note with it: tumor tissue after 21 days. An outline of the steps: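 Subcutaneous tumors were excised after 21 days of treatment once the surviving mice were killed. Tissue was washed twice in 0.9% saline, fixed in 4% paraformaldehyde, dehydrated, paraffin-embedded and sectioned. Sections were stained with hematoxylin and eosin and assessed for pathology. All procedures were done blind.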

In series [6] the test system is Ki67. Nature of the series: Immunohistochemistry of Ki67 in tumor tissues. The format is in vivo, nude mice. The note with it: tumor tissue after 21 days. An outline of the steps:
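Tumors were taken at the end of the 21-day study and fixed in 4% paraformaldehyde for 24 h. They were dehydrated in absolute alcohol, paraffin-embedded and sectioned. Antigen retrieval was 5 min at high temperature in 0.01 M citrate buffer, pH 6.0. Primary antibody (1:200) was applied overnight at 4 °C, then secondary antibody for 30 min at 37 °C. Sections were developed with DAB, counterstained with hematoxylin and imaged. Scoring was blind.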

The test system of series [7] is heart, liver, kidney and lung tissues. Nature of the series: HE staining of organs. The format is in vivo. The note with it: lung of nude mice after administration.

With `CC(=O)O[C@H]1C(=O)[C@@]2(C)[C@H]([C@H](OC(=O)c3ccccc3)[C@]3(O)C[C@H](OC(=O)[C@H](O)[C@@H](NC(=O)c4ccccc4)c4ccccc4)C(C)=C1C3(C)C)[C@]1(OC(C)=O)CO[C@@H]1C[C@@H]2O` [PTX, paclitaxel], the 50% inhibitory concentration (IC50) in series [1] (A549, 24 h) is 45.9 µg/mL (≈ 53.7 µM); in series [1] (A549, 48 h), 31.7 µg/mL (≈ 37.1 µM); in series [2] (NCI-H460, 24 h), 49.3 µg/mL (≈ 57.7 µM); in series [2] (NCI-H460, 48 h), 39.4 µg/mL (≈ 46.1 µM). Further, the apoptosis rate is 3.57% in series [3] (A549, 5 μg/mL); 7.34% in series [3] (A549, 10 μg/mL); 16.6% in series [3] (A549, 20 μg/mL). The body weight change result in series [4] (nude mice) is given as “gradual”. In series [4] (tumor-bearing nude mice), the tumor inhibition rate amounted to 29.95%. Further, in series [5], the “necrosis of tumor tissue (necrotic area)” value was “approximately 20%”. In series [6], the “expression of Ki67 in tumor tissues” value came to 45.88%. For the same compound, the “pathological changes in organs (HE staining)” value in series [7] was “pathological changes and tumor cell infiltration; also recorded: different degrees of pathological changes and necrosis in their hearts and livers”.
